According to publication PMC7501955 (Drug Design, Development and Therapy, 2020):

Test system: duck HBV (DHBV)
Test: Antiviral efficacy in a duck HBV model, serum DHBV DNA by quantitative PCR
Assay type: in vivo, Pekin ducklings
Conditions: DHBV-infected ducks, 50 mg/kg 3TC; for Serum DHBV DNA: P<0.001
In short: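 Pekin ducklings were infected with DHBV-positive duck serum and assayed for DNA load 7 days later (T0). Groups of five received test compound at 25, 50 or 100 mg/kg by oral gavage for 14 days. Controls were saline (negative) and 3TC 50 mg/kg once daily (positive). Serum DHBV DNA was measured by qPCR on treatment days 0, 7, 14 and 3 days after stopping; mean ± SD.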

Structure (SMILES): Nc1ccn([C@@H]2CS[C@H](CO)O2)c(=O)n1 [3TC, lamivudine]
- Reduction of serum DHBV DNA compared to vehicle controls (T7): up to 2 log10
- Serum DHBV DNA (T7 (day 7 of treatment)): significantly inhibited
- Serum DHBV DNA (T14 (day 14 of treatment)): significantly inhibited
